The target of experiment [1] is Bromodomain-containing protein 4 (Homo sapiens) (UniProt O60885). In words: Binding affinity to human partial length BRD4 bromodomain 1 long isoform (N44 to E168 residues) expressed in bacterial expression system at 1 uM by BROMOscan assay. The gist of the method: (§1)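 BROMOscan bromodomain cross-screen run by an outside service, compound at 1 µM against 32 recombinant bromodomains. Binding given as percent of control.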

Experiment [2] deals with SWI/SNF-related matrix-associated actin-dependent regulator of chromatin subfamily A member 4 (Homo sapiens) (UniProt P51532). In words: Binding affinity to human partial length SMARCA4 (A1448 to S1575 residues) expressed in bacterial expression system at 1 uM by BROMOscan assay. The gist of the method:
as §1

The target of experiment [3] is Bromodomain-containing protein 1 (Homo sapiens) (UniProt O95696). In words: Binding affinity to human partial length BRD1 (E556 to A688 residues) expressed in bacterial expression system at 1 uM by BROMOscan assay. The gist of the method: as §1
For experiment [4], the target named is Serine/threonine-protein kinase 17A (Homo sapiens) (UniProt Q9UEE5). In words: Inhibition of recombinant full-length human DRAK1 at 10 uM using KKLNRTLSFAEPG as substrate measured after 40 mins in presence of [gamma33P]ATP by scintillation counting method.
Experiment [5] relates to Angiopoietin-1 receptor (Homo sapiens), Q02763 [Q939H,Q940H,R849W]. In words: Inhibition of human Tie2 Q939H/Q940H/R849W mutant (771 to end residues) using EFPIYDFLPAKKK as substrate measured after 40 mins in presence of [gamma33P]ATP by scintillation counting method.
The target in experiment [6] is Mitogen-activated protein kinase kinase kinase 11 (Homo sapiens) (UniProt Q16584). In words: Inhibition of human MLK3 at 10 uM by radiometric method. The gist of the method:
(§2)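 Kinase panel of 422 kinases screened by Eurofins KinaseProfiler at a single test-compound concentration of 10 µM.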

For experiment [7], the target named is Tyrosine-protein kinase HCK (Homo sapiens) (UniProt P08631). In words: Inhibition of recombinant human activated HCK (230 to 497 residues) at 10 uM using GGMEDIYFEFMGGKKK as substrate measured after 40 mins in presence of [gamma33P]ATP by scintillation counting method.
Experiment [8] concerns the target Transcription intermediary factor 1-alpha (Homo sapiens) (UniProt O15164). In words: Binding affinity to human partial length TRIM24 (P790 to P977 residues) expressed in bacterial expression system at 1 uM by BROMOscan assay. The gist of the method: as §1
Experiment [9] concerns the target Homeodomain-interacting protein kinase 3 (Homo sapiens) (UniProt Q9H422). In words: Inhibition of recombinant human HIPK3 (161 to 562 residues) at 10 uM using myelin basic protein as substrate measured after 40 mins in presence of [gamma33P]ATP by scintillation counting method.
Experiment [10] concerns the target Histone acetyltransferase KAT2A (Homo sapiens, UniProt Q92830). In words: Binding affinity to human N-terminal His-tagged GCN5 assessed as change in melting temperature at 10 uM by SYPRO orange dye-based fluorescence assay. The gist of the method:
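Thermal shift with His-tagged human bromodomain at 2 μM final in 10 mM HEPES pH 7.5, 500 mM NaCl. Compound at 10 μM final with 0.1% DMSO; SYPRO Orange at 1:1000. Equilibrated 3 min at 25 °C, then heated from 25 to 95 °C at 1 °C/min. Melting temperature shift taken from fluorescence; at least duplicate.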

Experiment [11] concerns Mast/stem cell growth factor receptor Kit (Homo sapiens), P10721 [D816V]. In words: Inhibition of recombinant human c-Kit D816V mutant (544 to end residues) at 10 uM using poly(Glu, Tyr) 4:1 as substrate measured after 40 mins in presence of [gamma33P]ATP by scintillation counting method.
For experiment [12], the target named is Transcription initiation factor TFIID subunit 1-like (Homo sapiens) (UniProt Q8IZX4). In words: Binding affinity to human partial length TAF1L bromodomain 2 (Q1523 to D1654 residues) expressed in bacterial expression system at 1 uM by BROMOscan assay. The gist of the method: as §1
Experiment [13] deals with Myosin light chain kinase, smooth muscle (Homo sapiens) (UniProt Q15746). In words: Inhibition of recombinant human MLCK (1425 to 1771 residues) at 10 uM using […] as substrate measured after 40 mins in presence of [gamma33P]ATP by scintillation counting method.
The species named for experiment [14] is Homo sapiens. In words: Inhibition of recombinant full-length human PI3K p120gamma R459Q mutant at 10 uM using phosphatidylinositol-4, 5-bisphosphate as substrate measured after 40 mins by fluorescence assay.
The target in experiment [15] is Serine/threonine-protein kinase pim-1 (Homo sapiens) (UniProt P11309). In words: Inhibition of recombinant full-length human Pim1 at 10 uM using KKRNRTLTV as substrate measured after 40 mins in presence of [gamma33P]ATP by scintillation counting method.
The species entered for experiment [16] is Homo sapiens. In words: Inhibition of recombinant human DDR1 V833L mutant (492 to end residues) at 10 uM using KKKSPGEYVNIEFG as substrate measured after 40 mins in presence of [gamma33P]ATP by scintillation counting method.
For experiment [17], the target named is Non-receptor tyrosine-protein kinase TYK2 (Homo sapiens) (UniProt P29597). In words: Inhibition of human TYK2 (875 to end residues) using GGMEDIYFEFMGGKKK as substrate measured after 40 mins in presence of [gamma33P]ATP by scintillation counting method.
The target in experiment [18] is Serine/threonine-protein kinase SIK2 (Homo sapiens) (UniProt Q9H0K1). In words: Inhibition of human SIK2 (1 to 276 residues) using KKKVSRSGLYRSPSMPENLNRPR as substrate measured after 40 mins in presence of [gamma33P]ATP by scintillation counting method. In a few lines: as §2
Experiment [19] has as its target cGMP-dependent protein kinase 1 (Homo sapiens) (UniProt Q13976). In words: Inhibition of recombinant full-length human PKG1alpha at 10 uM using RRRLSFAEPG as substrate measured after 40 mins in presence of [gamma33P]ATP by scintillation counting method.
For experiment [20], the target named is Receptor-type tyrosine-protein kinase FLT3 (Homo sapiens) (UniProt P36888). In words: Inhibition of recombinant human Flt3 (564 to end residues) at 10 uM using EAIYAAPFAKKK as substrate measured after 40 mins in presence of [gamma33P]ATP by scintillation counting method.
Experiment [21] concerns the target Cyclin-dependent kinase-like 2 (Homo sapiens) (UniProt Q92772). In words: Inhibition of human CDKL2 at 10 uM by radiometric method. The gist of the method:
as §2

Experiment [22] deals with Casein kinase I isoform gamma-1 (Homo sapiens) (UniProt Q9HCP0). In words: Inhibition of recombinant human CK1gamma1 (25 to 355 residues) at 10 uM using KRRRALS(p)VASLPGL as substrate measured after 40 mins in presence of [gamma33P]ATP by scintillation counting method.
The target in experiment [23] is Misshapen-like kinase 1 (Homo sapiens) (UniProt Q8N4C8). In words: Inhibition of recombinant human MINK (1 to 310 residues) at 10 uM using myelin basic protein as substrate measured after 40 mins in presence of [gamma33P]ATP by scintillation counting method.

Activity calls are given as the source filed them. The rule behind the calls is not given here.

Serine/threonine-protein kinase pim-1 (Homo sapiens), sequence (P11309 whole entry, looked up): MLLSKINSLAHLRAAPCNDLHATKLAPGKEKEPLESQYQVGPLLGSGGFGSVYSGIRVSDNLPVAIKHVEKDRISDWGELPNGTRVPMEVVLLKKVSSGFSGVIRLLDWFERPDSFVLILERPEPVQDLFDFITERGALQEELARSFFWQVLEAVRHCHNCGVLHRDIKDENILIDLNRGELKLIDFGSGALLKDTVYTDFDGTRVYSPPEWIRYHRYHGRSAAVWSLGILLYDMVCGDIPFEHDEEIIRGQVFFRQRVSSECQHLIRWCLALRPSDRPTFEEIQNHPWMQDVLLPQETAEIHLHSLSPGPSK
Angiopoietin-1 receptor (Homo sapiens), Q02763 [Q939H,Q940H,R849W], sequence (Q02763 whole entry R849W/Q939H/Q940H): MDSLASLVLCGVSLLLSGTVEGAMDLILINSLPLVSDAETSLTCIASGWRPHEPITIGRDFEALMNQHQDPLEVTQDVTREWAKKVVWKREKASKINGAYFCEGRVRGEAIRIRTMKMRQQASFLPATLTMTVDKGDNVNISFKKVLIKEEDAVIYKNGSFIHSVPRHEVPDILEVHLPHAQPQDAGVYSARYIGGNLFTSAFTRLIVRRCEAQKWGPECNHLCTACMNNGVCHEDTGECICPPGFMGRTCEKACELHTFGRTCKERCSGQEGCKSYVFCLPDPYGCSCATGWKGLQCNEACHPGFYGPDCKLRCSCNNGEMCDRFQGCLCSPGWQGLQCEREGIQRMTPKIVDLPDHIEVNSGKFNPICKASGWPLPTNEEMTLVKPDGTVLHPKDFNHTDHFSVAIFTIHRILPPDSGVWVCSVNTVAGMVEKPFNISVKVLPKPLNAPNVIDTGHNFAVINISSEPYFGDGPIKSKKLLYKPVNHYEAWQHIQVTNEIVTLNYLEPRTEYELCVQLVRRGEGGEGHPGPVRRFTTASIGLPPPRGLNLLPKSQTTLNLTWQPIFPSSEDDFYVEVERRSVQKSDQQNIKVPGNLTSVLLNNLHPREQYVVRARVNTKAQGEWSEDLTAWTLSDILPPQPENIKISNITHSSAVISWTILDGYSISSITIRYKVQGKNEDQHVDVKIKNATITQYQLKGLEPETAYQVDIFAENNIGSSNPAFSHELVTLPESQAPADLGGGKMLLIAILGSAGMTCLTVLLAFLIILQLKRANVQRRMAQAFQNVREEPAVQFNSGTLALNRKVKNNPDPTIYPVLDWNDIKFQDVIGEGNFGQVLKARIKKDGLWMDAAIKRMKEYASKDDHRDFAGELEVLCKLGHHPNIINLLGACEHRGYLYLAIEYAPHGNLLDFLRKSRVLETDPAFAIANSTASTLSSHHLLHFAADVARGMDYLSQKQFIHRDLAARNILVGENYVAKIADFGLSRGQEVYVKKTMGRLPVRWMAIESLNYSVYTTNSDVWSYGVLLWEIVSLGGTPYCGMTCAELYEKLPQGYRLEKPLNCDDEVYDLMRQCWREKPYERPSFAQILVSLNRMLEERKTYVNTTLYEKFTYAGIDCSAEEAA
SWI/SNF-related matrix-associated actin-dependent regulator of chromatin subfamily A member 4 (Homo sapiens), sequence (P51532 whole entry, the tested form may be a part): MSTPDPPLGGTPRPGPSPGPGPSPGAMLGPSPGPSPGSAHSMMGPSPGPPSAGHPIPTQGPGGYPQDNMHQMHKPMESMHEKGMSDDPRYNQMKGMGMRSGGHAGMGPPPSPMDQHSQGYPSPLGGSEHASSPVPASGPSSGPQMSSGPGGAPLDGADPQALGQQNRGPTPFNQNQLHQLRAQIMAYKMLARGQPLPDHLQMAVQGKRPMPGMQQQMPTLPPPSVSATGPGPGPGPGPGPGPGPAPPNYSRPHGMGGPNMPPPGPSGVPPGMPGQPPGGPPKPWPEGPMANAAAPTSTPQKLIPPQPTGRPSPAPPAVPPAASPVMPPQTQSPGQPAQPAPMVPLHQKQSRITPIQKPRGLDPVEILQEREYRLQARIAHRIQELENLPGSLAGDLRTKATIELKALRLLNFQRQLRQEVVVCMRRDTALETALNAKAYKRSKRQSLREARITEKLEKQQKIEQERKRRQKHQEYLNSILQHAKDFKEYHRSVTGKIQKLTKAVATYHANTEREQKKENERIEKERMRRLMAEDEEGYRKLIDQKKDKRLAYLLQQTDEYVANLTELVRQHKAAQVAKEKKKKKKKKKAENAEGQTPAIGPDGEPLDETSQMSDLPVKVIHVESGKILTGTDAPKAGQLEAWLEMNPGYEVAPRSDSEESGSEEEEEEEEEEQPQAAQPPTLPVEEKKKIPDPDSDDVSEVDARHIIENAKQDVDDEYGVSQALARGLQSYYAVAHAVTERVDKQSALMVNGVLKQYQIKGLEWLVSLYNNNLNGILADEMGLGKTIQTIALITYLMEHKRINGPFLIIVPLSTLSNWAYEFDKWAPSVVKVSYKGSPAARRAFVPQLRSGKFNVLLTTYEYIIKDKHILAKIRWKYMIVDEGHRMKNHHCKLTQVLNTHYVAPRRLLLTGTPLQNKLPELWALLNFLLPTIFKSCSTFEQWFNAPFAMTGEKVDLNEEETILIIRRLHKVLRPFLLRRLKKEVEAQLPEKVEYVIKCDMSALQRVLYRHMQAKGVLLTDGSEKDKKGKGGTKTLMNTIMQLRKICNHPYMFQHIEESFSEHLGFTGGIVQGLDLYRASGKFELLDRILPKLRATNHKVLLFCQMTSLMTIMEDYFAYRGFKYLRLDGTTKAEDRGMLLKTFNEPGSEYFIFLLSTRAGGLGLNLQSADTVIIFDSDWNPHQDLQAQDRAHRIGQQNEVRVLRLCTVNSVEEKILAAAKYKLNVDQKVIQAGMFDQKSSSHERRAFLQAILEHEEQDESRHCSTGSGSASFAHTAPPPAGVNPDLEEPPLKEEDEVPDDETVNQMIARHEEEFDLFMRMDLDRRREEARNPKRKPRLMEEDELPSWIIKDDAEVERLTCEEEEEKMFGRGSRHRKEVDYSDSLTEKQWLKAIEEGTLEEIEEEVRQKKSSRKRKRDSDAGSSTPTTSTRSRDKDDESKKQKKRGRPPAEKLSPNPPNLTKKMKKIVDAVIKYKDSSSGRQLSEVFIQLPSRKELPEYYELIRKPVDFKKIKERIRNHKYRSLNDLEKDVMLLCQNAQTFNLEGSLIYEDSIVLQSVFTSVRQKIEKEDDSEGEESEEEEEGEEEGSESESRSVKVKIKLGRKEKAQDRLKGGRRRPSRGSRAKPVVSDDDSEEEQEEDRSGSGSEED
cGMP-dependent protein kinase 1 (Homo sapiens), sequence (Q13976 whole entry): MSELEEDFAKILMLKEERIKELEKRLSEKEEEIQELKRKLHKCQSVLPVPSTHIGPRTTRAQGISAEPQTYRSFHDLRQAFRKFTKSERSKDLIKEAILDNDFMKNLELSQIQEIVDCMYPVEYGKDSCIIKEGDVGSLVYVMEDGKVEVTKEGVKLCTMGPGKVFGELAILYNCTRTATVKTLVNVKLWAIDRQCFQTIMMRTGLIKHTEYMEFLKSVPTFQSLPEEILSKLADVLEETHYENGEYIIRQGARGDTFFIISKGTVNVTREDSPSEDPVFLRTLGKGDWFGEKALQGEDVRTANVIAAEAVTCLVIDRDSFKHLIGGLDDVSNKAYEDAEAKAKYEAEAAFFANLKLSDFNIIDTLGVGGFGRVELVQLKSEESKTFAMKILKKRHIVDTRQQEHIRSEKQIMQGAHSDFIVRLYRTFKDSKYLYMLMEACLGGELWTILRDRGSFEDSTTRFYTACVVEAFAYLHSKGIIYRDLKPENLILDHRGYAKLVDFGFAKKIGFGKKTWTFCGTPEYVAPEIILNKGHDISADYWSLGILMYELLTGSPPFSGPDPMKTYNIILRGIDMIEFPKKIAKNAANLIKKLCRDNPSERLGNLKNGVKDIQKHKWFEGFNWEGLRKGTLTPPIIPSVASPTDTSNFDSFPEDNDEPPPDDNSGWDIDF
Tyrosine-protein kinase HCK (Homo sapiens), sequence (P08631 2-526 limits assumed): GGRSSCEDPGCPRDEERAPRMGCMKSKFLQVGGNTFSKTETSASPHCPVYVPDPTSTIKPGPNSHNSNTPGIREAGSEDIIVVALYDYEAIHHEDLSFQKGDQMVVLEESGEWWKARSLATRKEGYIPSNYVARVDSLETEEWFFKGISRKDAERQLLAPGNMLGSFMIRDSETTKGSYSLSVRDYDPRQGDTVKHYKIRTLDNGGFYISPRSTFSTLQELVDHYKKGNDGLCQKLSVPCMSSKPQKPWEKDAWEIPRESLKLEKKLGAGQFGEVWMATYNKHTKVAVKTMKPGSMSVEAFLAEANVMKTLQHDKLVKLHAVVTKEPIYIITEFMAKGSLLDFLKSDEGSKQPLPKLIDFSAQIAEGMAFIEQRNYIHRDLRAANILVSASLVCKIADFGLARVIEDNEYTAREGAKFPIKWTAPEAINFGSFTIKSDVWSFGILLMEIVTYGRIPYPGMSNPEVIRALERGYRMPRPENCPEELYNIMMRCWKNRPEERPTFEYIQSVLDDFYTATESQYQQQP
Casein kinase I isoform gamma-1 (Homo sapiens), sequence (Q9HCP0 whole entry, looked up, the tested form may be a part, canonical isoform): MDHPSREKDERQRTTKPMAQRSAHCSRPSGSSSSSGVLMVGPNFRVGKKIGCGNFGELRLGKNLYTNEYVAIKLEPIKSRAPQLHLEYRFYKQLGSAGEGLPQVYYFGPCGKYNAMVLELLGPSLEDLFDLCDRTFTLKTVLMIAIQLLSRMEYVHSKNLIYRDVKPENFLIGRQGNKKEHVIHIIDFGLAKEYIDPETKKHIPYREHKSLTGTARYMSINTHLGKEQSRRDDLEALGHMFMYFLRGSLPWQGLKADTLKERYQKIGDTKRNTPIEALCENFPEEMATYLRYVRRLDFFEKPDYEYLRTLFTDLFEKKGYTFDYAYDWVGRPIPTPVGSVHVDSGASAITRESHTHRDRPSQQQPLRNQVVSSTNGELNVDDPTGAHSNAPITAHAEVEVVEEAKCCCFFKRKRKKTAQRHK

As to `CN1C[C@H](Nc2nc3cc[nH]c3c(=O)n2C)C[C@H](c2ccc3c(c2)OCCO3)C1`, the outcome in experiment [1], in [2], in experiment [3], in [8] and in experiment [12] was inactive. Moreover, the inhibition entry in experiment [4], in experiment [5], in [6], in [7], in experiment [9] and in [11] was “inactive” each time. Also, the inhibition entry in experiment [13], in experiment [14], in experiment [15], in [16], in [17] and in experiment [18] was “inactive” throughout. Further, the inhibition entry in experiment [19], in experiment [20], in [21], in experiment [22] and in [23] was “inactive” each time. Also, in experiment [10], the shift in melting temperature (ΔTm) (as a rule, the shift of the melting midpoint relative to a reference) was 7.3 °C.

The values above are taken from ChEMBL document CHEMBL4350961, “Discovery of Pyrrolo[3,2- d]pyrimidin-4-one Derivatives as a New Class of Potent and Cell-Active Inhibitors of P300/CBP-Associated Factor Bromodomain” (J Med Chem, 2019).
